Source: PubChem BioAssay
Hits are enriched below; roughly 0.59% of the tested compounds scored in any of these assays.
OXTR potentiate – human OXTR potentiators, primary screen, fluorescence, CHO-OTR cells, Fluo-8 calcium; Fluo-8 calcium fluorescence, potentiator mode; 0% = oxytocin EC15, 100% = EC100; 320,000 compounds, 0.061% hits; activation, % at 3 µM;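 active = activation above that plate's cutoff, the mean activation of tested compounds plus 3 SD, cut at about 6.6% in these data, passing the limit was not always enough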;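 also: 100% uses oxytocin at 75 nM as the full agonist control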
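System: human OTR in CHO cells / Also added: sub-maximal oxytocin, roughly EC15 / Control set: EC15 oxytocin low, 75 nM oxytocin high / Schedule: 6 min compound pre-incubation at room temperature, 100 s kinetic read / Compound: single-point 3.0 µM / Replication: singlicate / Technique: Fluo-8 calcium dye fluorescence / Read-out basis: % activation of max/min ratio relative to oxytocin controls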
TRPML3 agonist – human TRPML3 channel agonists, primary screen, cell-based, HEK293 TRPML3-YFP, Fluo-8 calcium fluorescence, 3 µM. Mucolipin-3 (Homo sapiens), Q8TDD5. 100% = the carbachol control signal. activation, % at 3 µM. 220,000 compounds, 0.29% hits;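 active = activation above its plate's cutoff, the mean activation of the plate's test wells plus 3 SD, cut at about 12% in these data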;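 also: 0% = DMSO only wells and 100% = carbachol wells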
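Test system: TRPML3-YFP stable HEK293 cells. Doses: single point at 3 µM. Incubation: dye loading 1 h 37 °C then 30 min ambient, 125 s read. Signal: Fluo-8 calcium dye fluorescence, ex 470-495, em 515-575 nm. Measure: percent activation from peak-to-basal fluorescence ratio, scaled between DMSO and carbachol.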
V1aR counter – agonists of human V1a receptor, primary screen, counter-screen for OXTR agonist project, fluorescence, CHO-V1R cells; Vasopressin V1a receptor (Homo sapiens), P37288; Fluo-8 calcium fluorescence, agonist mode; 0% DMSO, 100% 3 nM vasopressin; activation, % at 3 µM; 320,000 compounds, 0.25% hits; AID 2797, 2010;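 active = activation above the mean activation of all tested compounds plus 3 SD, per screening run, cut at about 20% in these data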;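 also: signal is peak over basal fluorescence ratio across a 100 second FLIPR read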
Target sequence (P37288 whole entry, looked up): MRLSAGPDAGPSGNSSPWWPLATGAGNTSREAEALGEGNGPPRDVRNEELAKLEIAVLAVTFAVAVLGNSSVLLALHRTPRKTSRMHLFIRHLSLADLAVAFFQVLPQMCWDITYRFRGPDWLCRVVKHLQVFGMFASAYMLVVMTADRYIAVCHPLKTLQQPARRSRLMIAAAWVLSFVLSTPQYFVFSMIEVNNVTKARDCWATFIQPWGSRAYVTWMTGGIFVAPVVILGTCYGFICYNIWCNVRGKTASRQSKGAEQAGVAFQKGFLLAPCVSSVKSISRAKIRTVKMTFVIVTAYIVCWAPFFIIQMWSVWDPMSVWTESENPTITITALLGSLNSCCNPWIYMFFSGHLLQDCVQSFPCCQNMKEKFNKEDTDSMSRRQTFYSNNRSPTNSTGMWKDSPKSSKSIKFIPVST
OXTR ag – human OXTR agonists, primary screen, fluorescence, CHO-OTR cells, Fluo-8 calcium | Oxytocin receptor (Homo sapiens), P30559 | Fluo-8 calcium fluorescence; normalized: DMSO 0%, oxytocin 100% | activation, % at 3 µM | 320,000 compounds, 0.32% hits | AID 2435, 2010;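 active = activation above the mean of all tested compounds plus 3 SD, cutoff set per screening run, cut at about 20% in these data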;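 also: peak over basal fluorescence ratio from a 100 s FLIPR kinetic read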
zfTRPN1 agonist – zebrafish TRPN1 channel agonists, primary screen, cell-based, HEK293, calcium fluorescence; transient receptor potential cation channel N1 (TRPN1/NompC), Danio rerio; HEK293 zebrafish TRPN1-YFP, Fluo-8 calcium fluorescence; 100% = response to 87 µM carbachol; activation, % at 3 µM; 220,000 compounds, 0.18% hits; AID 1424, 2008;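 active = activation above its plate's cutoff, the mean activation of test wells on that plate plus 3 SD, cut at about 19% in these data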;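 also: 0% = DMSO alone and 100% = 87 µM carbachol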
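Control set: carbachol 87 µM as high control, DMSO as low control; system: HEK293 stable line with zebrafish TRPN1-YFP; read-out: % activation versus carbachol response; detection: intracellular calcium fluorescence with Fluo-8; doses: single test compound dose, 3 µM nominal, 0.3% DMSO; schedule: dye 1 h 37 °C plus 30 min RT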
TRPN1 ag 2 – zebrafish TRPN1 channel agonists, counter-screen for TRPML3 agonist project, cell-based, HEK293 TRPN1-YFP, Fluo-8 calcium; activation, % at 3 µM; AID 1525, 2009; 310 compounds, 10% hits; shares compounds with TRPML3 agonist; Fluo-8 calcium fluorescence; scaled: carbachol wells 100%, DMSO wells 0%;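 active = mean activation over replicates above a set limit taken from the earlier TRPN1 channel primary screen, cut at about 19% in these data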;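 also: 100% = carbachol and 0% = 0.3% DMSO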
TRPML3 confirm – human TRPML3 channel agonists, confirmation, cell-based, HEK293 TRPML3-YFP, Fluo-8 calcium, triplicate; shares compounds with TRPML3 agonist; Fluo-8 calcium fluorescence; 100% set by carbachol, 0% by DMSO; activation, % at 3 µM; 310 compounds, 80% hits; AID 1526, 2009;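 active = activation above a set limit derived from the earlier primary screen, cut at about 12% in these data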
Numbers without * were called inactive; x = no result given.

SMILES | OXTR potentiate | TRPML3 agonist | V1aR counter | OXTR ag | zfTRPN1 agonist | TRPN1 ag 2 | TRPML3 confirm
Cc1cc(S(=O)(=O)Nc2ccc(C(=O)NCC3(N4CCCCC4)CCCCC3)cc2)ccc1F | 6.5 | x | 0.1 | 0.7 | x | x | x
Cc1c(-n2cc(C(=O)c3cc(F)ccc3O)cc(C#N)c2=O)c(=O)n(-c2ccccc2)n1C | -11.4 | 1.4 | 3.1 | 2.1 | 3.2 | x | x
COc1ccccc1-c1cc(C2CC2)nc(N)c1C#N | -5.0 | -2.0 | -0.1 | -1.8 | -3.3 | x | x
COC(=O)c1sc(NC(=O)COc2cccnc2[N+](=O)[O-])c(C(=O)OC)c1C | -1.3 | x | 0.7 | 1.0 | x | x | x
CN(C)c1ncc(S(=O)(=O)c2ccccc2)c(-c2ccc(Cl)cc2Cl)n1 | -5.3 | 58.1* | -0.3 | -2.7 | -0.5 | -1.1 | 81.9*
O=S(=O)(Nc1ccccc1N1CCCCC1)c1ccc(F)cc1 | 2.0 | 31.2* | -1.0 | -3.5 | -2.9 | -2.3 | 77.5*
O=S(=O)(c1ccccc1)C1(S(=O)(=O)c2ccccc2)CCCC1 | -6.5 | 18.0* | 2.7 | 2.6 | 1.7 | 0.7 | 28.9*
CCN(c1ccccc1)S(=O)(=O)c1ccc(F)cc1C | -8.5 | 23.7* | -0.5 | -2.7 | -1.9 | -2.6 | 50.0*
CCCCCc1cc(O)c2c(C)cc(=O)oc2c1 | -8.3 | 4.5 | 4.1 | 2.6 | 12.8 | x | x
O=S(=O)(Nc1ccccc1N1CCCCC1)c1cccs1 | -1.1 | 14.1* | -1.6 | -4.3 | -1.6 | -2.1 | 33.2*
COC(=O)CN(c1cc(Cl)ccc1OC)S(=O)(=O)c1ccc(C)cc1 | -3.0 | 69.9* | -1.1 | -0.6 | -1.6 | -1.1 | 60.8*
CC(C)CSC1=NSC2=NC(=O)/C(=C\c3ccccc3)C(=N)N12 | -3.3 | -0.9 | -0.6 | 0.0 | -0.6 | x | x
c1ccc(Nc2nc(NCC3CCCO3)c3ccccc3n2)cc1 (stereo not drawn) | -5.1 | 2.0 | 2.1 | 1.0 | 3.0 | x | x
Cc1ccc(NC(N)=S)cc1C | -6.6 | 0.8 | -1.1 | -0.2 | -0.2 | x | x
CN(C1CCCCC1)S(=O)(=O)c1cccc(C(=O)OCC(=O)NC2CCCc3ccccc32)c1 (stereo not drawn) | -10.1 | 69.5* | -0.6 | -1.1 | 4.0 | 4.3 | 61.2*
CCOc1nc(C)cc(C)c1S(=O)(=O)c1cccc(C)c1 | -2.3 | 0.2 | -0.7 | -1.5 | -2.0 | x | x
COc1ccc(C(=O)N(NC(=O)Oc2ccccc2)C(C)(C)C)cc1 | -4.1 | 13.3* | 0.6 | -1.8 | 0.4 | 0.3 | 0.1
O=C(O)c1cccc(N2C(=O)c3cccc4c(Cl)ccc(c34)C2=O)c1 | -12.8 | 0.6 | 0.1 | 0.5 | 0.6 | x | x
COc1ccc(S(=O)(=O)N2CCCC2)c(Cl)c1Cl | 2.6 | 11.5* | 0.4 | -1.4 | -0.6 | 0.2 | 4.3
COc1ccc2c(c1)C(C)=CC(C)(C)N2C(=O)CSc1nnc(-c2ccc(C)cc2)o1 | -4.0 | 37.5* | -0.6 | -1.3 | -2.4 | -1.4 | 47.9*
CCOC(=O)[C@H]1[C@H]2COc3ccc(Br)cc3[C@@H]2N2C(=O)c3ccc(Cl)cc3NC(=O)[C@@]12C | 3.1 | x | 0.7 | 0.0 | x | x | x
CC1=CC2=NC(=O)/C(=C\c3cc(C)n(-c4cccc(Cl)c4)c3C)C(=N)N2O1 | -4.2 | 0.8 | 0.5 | -1.2 | 0.1 | x | x
Cc1cccc(CC2CC(=O)N(C3CCCCC3)C2=O)c1 (stereo not drawn) | 2.3 | 12.9* | -1.2 | -1.1 | -0.3 | -1.2 | 65.7*
CCC(C)N=C1Sc2nc3ccc(C)cc3cc2CN1CCOC (stereo not drawn) | -5.5 | 0.2 | -0.3 | -1.6 | -0.4 | x | x
